From ChEMBL document CHEMBL4732206, “Novel diaryl-2H-azirines: Antitumor hybrids for dual-targeting tubulin and DNA” (Eur J Med Chem, 2021)
The source made the active and inactive calls. The calls are words filed in the database; no cut-off is given here.

Legend:
[1] = test system: HCT-116; assay: Antiproliferative activity against human HCT-116 cells assessed as reduction in cell viability incubated for 48 hrs by MTT assay; format: functional, cell-based; conditions: HCT-116, 48 h
Procedure, shortened: (§1)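 Cells were grown in DMEM with 10% FBS and penicillin/streptomycin at 37 °C and 5% CO2. They were seeded for 24 h, then treated with graded concentrations for 48 h. MTT (5 mg/mL) was added for a further 4 h at 37 °C. Formazan was dissolved in DMSO and absorbance read at 570 nm. IC50 was taken from the concentration-response curve.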

[2] = test system: A549; assay: Antiproliferative activity against human A549 cells assessed as reduction in cell viability incubated for 48 hrs by MTT assay; format: functional, cell-based; conditions: A549, 48 h; procedure, shortened: as §1
[3] = biological target: Tubulin (Homo sapiens) (UniProt P68371+Q9H4B7+P0DPH7+P68366+Q13509+Q71U36+P04350+Q3ZCM7+P07437+P68363+Q9BQE3+Q6PEY2+Q13885+Q9BVA1+Q9BUF5); assay: Inhibition of tubulin polymerization in human HeLa cells assessed as disorganisation of microtubule at 100 to 200 nM incubated for overnight by DAPI staining based immunofluorescence assay; format: cell-based; conditions: dose 100-200 nM
Procedure, shortened: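 HeLa cells were exposed overnight to a range of compound concentrations, with DMSO as the negative control. Cells were fixed in methanol, permeabilised with 0.1% Triton X-100 and blocked in 3% BSA for 1 h. They were probed with anti-α-tubulin monoclonal antibody overnight at 4 °C, then an Alexa 488 secondary antibody. Nuclei were stained with DAPI for 10 min at room temperature, and cells were imaged by confocal fluorescence microscopy.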

[4] = test system: Jurkat; assay: Induction of DNA damage in human Jurkat cells assessed as increase in DNA lesion incubated for 48 hrs by comet assay; format: functional, cell-based; conditions: dose 100-400 nM
Procedure, shortened: (§2)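 Jurkat cells were exposed to graded concentrations, MMC 200 nM positive control or DMSO for 48 h at 37 °C, with work done in darkness. Cells were embedded in LM agarose on comet slides and lysed for 2 h at 4 °C. Slides were unwound in 1 mM EDTA/200 mM NaOH for 30 min, electrophoresed at 25 V for 15 min, stained with ethidium bromide and imaged by fluorescence microscopy. Tail moment was scored.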

[5] = test system: Jurkat; assay: Induction of DNA damage in human Jurkat cells assessed as upregulation of Bax protein expression incubated for 48 hrs by Western blot analysis; format: functional, cell-based; conditions: dose 2-8 µM
[6] = test system: Jurkat; assay: Induction of DNA damage in human Jurkat cells assessed as upregulation of GADD45alpha protein expression incubated for 48 hrs by Western blot analysis; format: functional, cell-based; conditions: dose 2-8 µM
[7] = test system: HeLa; assay: Induction of apoptosis in human HeLa cells assessed as early apoptotic cells at 1 uM incubated for 48 hrs by annexin-V-FITC and PI staining based flow cytometry analysis (reference value: 2.25 %); format: functional
[8] = test system: HeLa; assay: Induction of apoptosis in human HeLa cells assessed as necrotic cells at 1 uM incubated for 48 hrs by annexin-V-FITC and PI staining based flow cytometry analysis (reference value: 0.18 %); format: functional
[9] = test system: HeLa; assay: Induction of apoptosis in human HeLa cells assessed as late apoptotic cells at 2 uM incubated for 48 hrs by annexin-V-FITC and PI staining based flow cytometry analysis (reference value: 0.23 %); format: functional
[10] = test system: HeLa; assay: Induction of apoptosis in human HeLa cells assessed as late apoptotic cells at 8 uM incubated for 48 hrs by annexin-V-FITC and PI staining based flow cytometry analysis (reference value: 0.23 %); format: functional
[11] = test system: HeLa; assay: Induction of apoptosis in human HeLa cells assessed as upregulation of p53 protein expression by Western blot analysis; format: functional, cell-based; conditions: dose 2-8 µM
Procedure, shortened: (§3)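 HeLa cells were treated with graded concentrations or DMSO, washed in PBS and lysed. Protein was measured by BCA, separated by SDS-PAGE and transferred to PVDF. Membranes were blocked in 5% BSA/TBST, incubated with primary antibodies overnight at 4 °C, then with HRP secondary antibodies. Bands were detected by chemiluminescence.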

[12] = test system: HeLa; assay: Induction of apoptosis in human HeLa cells assessed as upregulation of PARP cleavage by Western blot analysis; format: functional, cell-based; conditions: dose 2-8 µM; procedure, shortened: as §3
[13] = test system: HeLa; assay: Induction of cell cycle arrest in human HeLa cells assessed as upregulation of cyclinB1 protein expression at 0.8 to 3.2 uM by Western blot analysis; format: functional, cell-based; conditions: dose 0.8-3.2 µM; procedure, shortened: as §3
[14] = test system: HUVEC; assay: Antiangiogenic activity in HUVEC assessed as disruption of capillary structure incubated for 12 hrs by matrigel-based microscopic analysis; format: functional, cell-based; conditions: Homo sapiens, dose 75-150 nM
Procedure, shortened: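 Matrigel polymerized at 37 °C for 2 h, then HUVECs in DMEM were seeded on it. Cells were treated with a range of compound concentrations or DMSO vehicle for 12 h at 37 °C. Capillary-like tubes were photographed through an inverted microscope.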

[15] = Toxicity in Balb/c mouse xenografted with human A2780 cells assessed as effect on body weight at 25 to 50 mg/kg administered every two days; format: organism-based; conditions: in vivo, dose 25-50 mg/kg
Procedure, shortened: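 Nude mice carried A2780 cells implanted in PBS in the right flank. When tumors reached 100 mm³, mice were randomized into four groups (n = 10): vehicle, 25 or 50 mg/kg test compound, and PTX 10 mg/kg. Dosing was every two days; vehicle was 10% castor oil and 10% DMSO in PBS. Volume (π/6 × length × width²) and body weight were measured by caliper and scale at each dose. Tumors were excised and weighed at the end.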

[16] = Toxicity in Balb/c mouse xenografted with human A2780 cells assessed as adverse effect at 25 to 50 mg/kg administered every two days; format: organism-based; conditions: in vivo, dose 25-50 mg/kg
[17] = test system: Jurkat; assay: Induction of DNA damage in human Jurkat cells at 100 to 400 nM incubated for 48 hrs by EB staining based analysis; format: functional, cell-based; conditions: dose 100-400 nM; procedure, shortened: as §2

IC50 [1]: 630 nM
IC50 [2]: 1190 nM
inhibition [3]: Active
SMILES: COc1ccc(C2N=C2c2cc(OC)c(OC)c(OC)c2)cc1F (configuration not stated)
Activity [4]: Dose-dependent effect
Activity [5]: Dose-dependent effect
Activity [6]: Dose-dependent effect
Activity [7]: 2.86%
Activity [8]: 0.28%
Activity [9]: 5.72%
Activity [10]: 7.79%
Activity [11]: Dose-dependent effect
Activity [12]: Dose-dependent effect
Activity [13]: Active
Activity [14]: Dose-dependent effect
Activity [15]: Non-Toxic
Activity [16]: Non-Toxic
Activity [17]: Active
